Assay [1] has as its system Mycobacterium tuberculosis. In words: Antimicrobial activity against Mycobacterium tuberculosis at pH 6 by broth microdilution test. In kind it is functional.
For assay [2], the system named is Mycobacterium tuberculosis. In words: Antimicrobial activity against Mycobacterium tuberculosis at pH 6.8 by broth microdilution test. It counts as functional. The method in brief:
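Broth macrodilution MIC with an inoculum of 10^5 CFU/ml. Medium was Middlebrook 7H9 with 10% OADC, 0.2% glycerol and 0.05% Tween 80. Medium pH was set to 6 or 6.8 with 4.25% phosphoric acid or 5% dibasic potassium phosphate.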
For orientation: In broth dilution the organism is exposed to a series of concentrations in liquid medium.

Assay [3] relates to Mycobacterium tuberculosis. The assay is described as follows: Inhibition of fatty acid synthase 1 in Mycobacterium tuberculosis assessed as incorporation of [1-14C]acetate in C16 biosynthesis at 800 ug/ml. The method, boiled down:
(§1)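 M. tuberculosis was grown from frozen stock in 7H12 to OD600 0.3–0.4, diluted 10-fold and grown 48–72 h more. 10-ml aliquots (OD600 0.2–0.25) were pelleted and resuspended in fresh drug-containing medium for 12 h. Cells were labelled with [1-14C]acetate (1 μCi/ml) for 6 h. Soluble lipids were extracted and saponified, and 14C-labelled C16 was quantified.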

Assay [4] has as its system Mycobacterium tuberculosis. The assay is described as follows: Inhibition of fatty acid synthase 1 in Mycobacterium tuberculosis assessed as incorporation of [1-14C]acetate in C16 biosynthesis at 1250 ug/ml at pH 6.0. The method in brief: as §1
The test system of assay [5] is Mycobacterium tuberculosis. In words: Inhibition of fatty acid synthase 1 in Mycobacterium tuberculosis assessed as incorporation of [1-14C]acetate in C16 biosynthesis at 250 ug/ml at pH 5.5. The method, boiled down: as §1
Assay [6] has as its system Mycobacterium tuberculosis. The assay is described as follows: Inhibition of fatty acid synthase 1 in Mycobacterium tuberculosis assessed as incorporation of [1-14C]acetate in C16 biosynthesis at 1200 ug/ml at pH 6.0. The method, boiled down:
as §1

The test system of assay [7] is Mycobacterium tuberculosis. In words: Inhibition of fatty acid synthase 1 in Mycobacterium tuberculosis assessed as incorporation of [1-14C]acetate in C16 biosynthesis at 250 ug/ml. The method in brief:
as §1

Values after ≈ are worked out from the molar mass of the structure shown.

As usually defined, the MIC is the least concentration at which growth counts as inhibited. What is called inhibition is the percentage by which the read-out fell short of the control.

In the case of `CCCOC(=O)c1cnccn1`, the MIC was determined as 60 mg/L (≈ 361 µM) in assay [1] and 80 mg/L (≈ 481 µM) in assay [2]. The inhibition in assay [3] was 96%.

Turning to `O=C(O)c1cnccn1` [PYRAZINOIC ACID], the MIC stood at 100 mg/L (≈ 806 µM) in assay [1] and 300 mg/L (≈ 2420 µM) in assay [2]. Further, the inhibition in assay [4] and in assay [5] was 60% in each case.

Take `NC(=O)c1cnccn1`: in assay [6], the inhibition was determined as 88%.

For the molecule `NC(=O)c1cnc(Cl)cn1`, the inhibition in assay [7] came to 94%.

Values taken from ChEMBL document CHEMBL1142174, “Pyrazinoic acid and its n-propyl ester inhibit fatty acid synthase type I in replicating tubercle bacilli” (2007).
